From ChEMBL document CHEMBL3525938, “Whole-body physiologically based pharmacokinetic model for nutlin-3a in mice after intravenous and oral administration” (Drug Metab Dispos, 2011)

Key:
Intestine [1] = test: Drug uptake in C57BL/6 mouse intestine at 10 mg/kg, iv as single dose measured at 24 hrs; assay type: ADME, organism-based; design: dose 10 mg/kg, route intravenous; details: in vivo
Plasma [2] = test: Drug uptake in C57BL/6 mouse plasma at 10 mg/kg, iv as single dose measured at 24 hrs; assay type: ADME, organism-based; design: dose 10 mg/kg, route intravenous; details: in vivo
Summary of the method: (§1)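 Plasma came from two studies in C57BL/6 mice. Study 1: single iv dose of 10 mg/kg or oral dose of 100 or 200 mg/kg, n = 5, blood by cardiac puncture at 0.5–48 h. Study 2 (males): iv 10 or 20 mg/kg, oral 50 or 100 mg/kg, serial plasma to 24 h (iv) or 16 h (oral). Plasma was separated at 12,000g for 5 min at 4°C and measured by LC-ESI-MS/MS.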

Plasma [3] = test: Drug uptake in C57BL/6 mouse plasma at 50 to 200 mg/kg, po as single dose measured at 2 hrs; assay type: ADME, organism-based; design: dose 50-200 mg/kg, route oral; details: in vivo; summary of the method: as §1
[4] = Ratio of drug level in blood to plasma in C57BL/6 mouse after 30 mins; assay type: ADME; details: blood and plasma
Summary of the method: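 Pooled heparinized whole blood from male C57BL/6 mice was spiked at 0.1, 1, 10 and 100 μM final, in triplicate, and incubated at 37°C for 30 min with mixing every 5 min. Whole blood was sampled, and plasma was obtained by centrifugation. Both were measured by LC-MS/MS, and the ratio was calculated from the whole-blood and plasma concentrations.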

Lung [5] = test: Drug uptake in C57BL/6 mouse lung at 10 mg/kg, iv as single dose measured at 24 hrs; assay type: ADME, organism-based; design: dose 10 mg/kg, route intravenous; details: in vivo
[6] = Drug uptake in C57BL/6 mouse adrenal gland at 50 to 200 mg/kg, po as single dose measured at 2 hrs; assay type: ADME, organism-based; design: dose 50-200 mg/kg, route oral; details: in vivo
Bone marrow [7] = test: Drug uptake in C57BL/6 mouse bone marrow at 50 to 200 mg/kg, po as single dose measured at 2 hrs; assay type: ADME, organism-based; design: dose 50-200 mg/kg, route oral; details: in vivo
Summary of the method: (§2)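 Adult C57BL/6 mice received a single bolus of 10 mg/kg by tail-vein iv injection or 100 or 200 mg/kg by oral gavage, with n = 5 per group and vehicle controls. Samples were taken at 0.5–48 h. Blood came by cardiac puncture under isoflurane, and tissues were dissected at the same time and frozen at −80°C. Tissues were homogenized in 5 mM ammonium formate, pH 7, and assayed by LC-ESI-MS/MS against matrix-matched standards.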

[8] = Drug uptake in C57BL/6 mouse adrenal gland at 10 mg/kg, iv as single dose measured at 24 hrs; assay type: ADME, organism-based; design: dose 10 mg/kg, route intravenous; details: in vivo
[9] = Drug uptake in C57BL/6 mouse adipose tissue at 10 mg/kg, iv as single dose measured at 24 hrs; assay type: ADME, organism-based; design: dose 10 mg/kg, route intravenous; details: in vivo
Spleen [10] = test: Drug uptake in C57BL/6 mouse spleen at 50 to 200 mg/kg, po as single dose measured at 2 hrs; assay type: ADME, organism-based; design: dose 50-200 mg/kg, route oral; details: in vivo; summary of the method: as §2
Liver [11] = test: Drug uptake in C57BL/6 mouse liver at 50 to 200 mg/kg, po as single dose measured at 2 hrs; assay type: ADME, organism-based; design: dose 50-200 mg/kg, route oral; details: in vivo; summary of the method: as §2
[12] = Cytotoxicity against doxorubicin-resistant human UKF-NB-3 cells after 96 hrs by MTT assay; assay type: functional, cell-based; details: UKF-NB-3, 96 h
[13] = Drug uptake in C57BL/6 mouse retina at 50 to 200 mg/kg, po as single dose measured at 2 hrs; assay type: ADME, organism-based; design: dose 50-200 mg/kg, route oral; details: in vivo
[14] = Drug uptake in C57BL/6 mouse adipose tissue at 50 to 200 mg/kg, po as single dose measured at 2 hrs; assay type: ADME, organism-based; design: dose 50-200 mg/kg, route oral; details: in vivo
Brain [15] = test: Drug uptake in C57BL/6 mouse brain at 50 to 200 mg/kg, po as single dose measured at 2 hrs; assay type: ADME, organism-based; design: dose 50-200 mg/kg, route oral; details: in vivo; summary of the method: as §2
Lung [16] = test: Drug uptake in C57BL/6 mouse lung at 50 to 200 mg/kg, po as single dose measured at 2 hrs; assay type: ADME, organism-based; design: dose 50-200 mg/kg, route oral; details: in vivo
Muscle tissue [17] = test: Drug uptake in C57BL/6 mouse muscle at 50 to 200 mg/kg, po as single dose measured at 2 hrs; assay type: ADME, organism-based; design: dose 50-200 mg/kg, route oral; details: in vivo
Liver [18] = test: Drug uptake in C57BL/6 mouse liver at 10 mg/kg, iv as single dose measured at 24 hrs; assay type: ADME, organism-based; design: dose 10 mg/kg, route intravenous; details: in vivo; summary of the method: as §2
Bone marrow [19] = test: Drug uptake in C57BL/6 mouse bone marrow at 10 mg/kg, iv as single dose measured at 24 hrs; assay type: ADME, organism-based; design: dose 10 mg/kg, route intravenous; details: in vivo; summary of the method: as §2
Brain [20] = test: Drug uptake in C57BL/6 mouse brain at 10 mg/kg, iv as single dose measured at 24 hrs; assay type: ADME, organism-based; design: dose 10 mg/kg, route intravenous; details: in vivo; summary of the method: as §2
[21] = Fraction unbound in C57BL/6 mouse plasma at 300 uM up to 24 hrs by equilibrium dialysis method; assay type: ADME, cell-free
Summary of the method: (§3)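 Equilibrium dialysis used male C57BL/6 plasma spiked with the drug against PBS across a 5-kDa membrane. The plate was rotated at 37°C under humidified 5% CO2 for 24 h, in triplicate. The plasma side was taken as bound and the PBS side as free, both measured by LC-MS/MS. Fraction unbound was calculated relative to total plasma concentration.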

Spleen [22] = test: Drug uptake in C57BL/6 mouse spleen at 10 mg/kg, iv as single dose measured at 24 hrs; assay type: ADME, organism-based; design: dose 10 mg/kg, route intravenous; details: in vivo; summary of the method: as §2
[23] = Drug uptake in C57BL/6 mouse vitreous humor at 50 to 200 mg/kg, po as single dose measured at 2 hrs; assay type: ADME, organism-based; design: dose 50-200 mg/kg, route oral; details: in vivo
Intestine [24] = test: Drug uptake in C57BL/6 mouse intestine at 50 to 200 mg/kg, po as single dose measured at 2 hrs; assay type: ADME, organism-based; design: dose 50-200 mg/kg, route oral; details: in vivo
[25] = Drug uptake in C57BL/6 mouse retina at 10 mg/kg, iv as single dose measured at 24 hrs; assay type: ADME, organism-based; design: dose 10 mg/kg, route intravenous; details: in vivo; summary of the method: as §2
[26] = Drug uptake in C57BL/6 mouse vitreous humor at 10 mg/kg, iv as single dose measured at 24 hrs; assay type: ADME, organism-based; design: dose 10 mg/kg, route intravenous; details: in vivo; summary of the method: as §2
[27] = Fraction unbound in C57BL/6 mouse plasma at 0.1 uM up to 24 hrs by equilibrium dialysis method; assay type: ADME, cell-free; summary of the method: as §3
Muscle tissue [28] = test: Drug uptake in C57BL/6 mouse muscle at 10 mg/kg, iv as single dose measured at 24 hrs; assay type: ADME, organism-based; design: dose 10 mg/kg, route intravenous; details: in vivo

COc1ccc(C2=N[C@@H](c3ccc(Cl)cc3)[C@@H](c3ccc(Cl)cc3)N2C(=O)N2CCNC(=O)C2)c(OC(C)C)c1 [NUTLIN-3]
Drug uptake (Intestine [1]): Not Active
Drug uptake (Plasma [2]): Not Active
Drug uptake (Plasma [3]): Active
blood plasma ratio at 0.5 h [4]: 0.7
Drug uptake (Lung [5]): Not Active
Drug uptake [6]: Active
Drug uptake (Bone marrow [7]): Not Active
Drug uptake [8]: Not Active
Drug uptake [9]: Not Active
Drug uptake (Spleen [10]): Active
Drug uptake (Liver [11]): Active
IC50 [12]: 5.56 µM
Drug uptake [13]: Active
Drug uptake [14]: Active
Drug uptake (Brain [15]): Not Active
Drug uptake (Lung [16]): Active
Drug uptake (Muscle tissue [17]): Active
Drug uptake (Liver [18]): Not Active
Drug uptake (Bone marrow [19]): Not Active
Drug uptake (Brain [20]): Not Active
fraction unbound at 24 h, 300 µM [21]: 0.118
Drug uptake (Spleen [22]): Not Active
Drug uptake [23]: Not Active
Drug uptake (Intestine [24]): Active
Drug uptake [25]: Not Active
Drug uptake [26]: Not Active
fraction unbound at 24 h, 0.1 µM [27]: 0.007
Drug uptake (Muscle tissue [28]): Not Active
